Measured values taken from ChEMBL document CHEMBL4334424, “The winding road of the uvaretin class of natural products: from total synthesis to bioactive agent discovery” (Medchemcomm, 2019).
pIC50: −log10 of the molar value. Active and inactive are the calls of the source. The calls are words filed in the database; no cut-off is given here.

Tests used:
[1] = test system: HCT-116; assay: Cytotoxicity against human HCT116 cells assessed as reduction in cell viability incubated for 72 hrs by alamar blue assay; format: functional, cell-based; conditions: HCT-116, 72 h
Outline: (§1)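 Adherent cells were seeded at 1500 cells/well in 384-well plates and allowed 2–3 h to attach. Compounds in DMSO, diluted in media over 31.6 nM–200 μM, were tested in triplicate for 72 h continuous exposure at 37 °C, 5% CO2. Alamar Blue was added for the final 3 h and fluorescence read (ex 560/em 590 nm). IC50 was fitted from ≥3 independent experiments.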

[2] = test system: A549; assay: Cytotoxicity against human A549 cells assessed as reduction in cell viability incubated for 72 hrs by alamar blue assay; format: functional, cell-based; conditions: A549, 72 h; outline: as §1
[3] = test system: MIA PaCa-2; assay: Cytotoxicity against human MIAPaCa2 cells assessed as reduction in cell viability incubated for 72 hrs by alamar blue assay; format: functional, cell-based; conditions: MIA PaCa-2, 72 h; outline: as §1
[4] = test system: HeLa; assay: Cytotoxicity against human HeLa cells assessed as reduction in cell viability incubated for 72 hrs by alamar blue assay; format: functional, cell-based; outline: as §1
[5] = test system: REH; assay: Cytotoxicity against human REH cells assessed as reduction in cell viability incubated for 72 hrs by alamar blue assay; format: functional, cell-based
Outline: (§2)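 Suspension cells (2200/well, 384-well) were added directly onto compound in media with no attachment period. Compounds spanned 31.6 nM–200 μM in triplicate, with 72 h exposure at 37 °C, 5% CO2. Alamar Blue was added for the last 3 h and fluorescence read (ex 560/em 590 nm). IC50 came from ≥3 independent experiments.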

[6] = test system: U-937; assay: Cytotoxicity against human U937 cells assessed as reduction in cell viability incubated for 72 hrs by alamar blue assay; format: functional, cell-based; conditions: U-937, 72 h; outline: as §2
[7] = test system: MIA PaCa-2; assay: Cytotoxicity against human MIAPaCa2 cells assessed as cell viability at 2.5 uM incubated for 72 hrs in presence of 50 uM 6TP by alamar blue assay (reference value: 13.8 %); format: functional
Outline: (§3)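 Combination assay in 96-well plates with 100 μL final volume and 1% DMSO. Two test-compound concentrations were crossed with five 6TP concentrations, then cells were added (4000/well adherent, 7000/well suspension). Plates ran 72 h at 37 °C, 5% CO2, with Alamar Blue viability read-out and ≥3 independent experiments. Combination index was calculated by the Chou–Talalay method.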

[8] = test system: MIA PaCa-2; assay: Cytotoxicity against human MIAPaCa2 cells assessed as cell viability at 5 uM incubated for 72 hrs in presence of 10 uM 6TP by alamar blue assay (reference value: 6.9 %); format: functional; outline: as §3
[9] = test system: MIA PaCa-2; assay: Cytotoxicity against human MIAPaCa2 cells assessed as cell viability at 5 uM incubated for 72 hrs in presence of 25 uM 6TP by alamar blue assay (reference value: 6.4 %); format: functional; outline: as §3
[10] = test system: MIA PaCa-2; assay: Cytotoxicity against human MIAPaCa2 cells assessed as cell viability at 2.5 uM incubated for 72 hrs by alamar blue assay (reference value: 0 %); format: functional; conditions: MIA PaCa-2, 72 h, read-out: Activity; outline: as §3
[11] = test system: MIA PaCa-2; assay: Cytotoxicity against human MIAPaCa2 cells assessed as combinational index at 2.5 uM incubated for 72 hrs in presence of 200 uM 6TP by alamar blue assay; format: functional; outline: as §3
[12] = test system: MIA PaCa-2; assay: Cytotoxicity against human MIAPaCa2 cells assessed as combinational index at 2.5 uM incubated for 72 hrs in presence of 25 uM 6TP by alamar blue assay; format: functional; outline: as §3
[13] = test system: MIA PaCa-2; assay: Cytotoxicity against human MIAPaCa2 cells assessed as combinational index at 2.5 uM incubated for 72 hrs in presence of 50 uM 6TP by alamar blue assay; format: functional; outline: as §3
[14] = test system: MIA PaCa-2; assay: Cytotoxicity against human MIAPaCa2 cells assessed as combinational index at 5 uM incubated for 72 hrs in presence of 200 uM 6TP by alamar blue assay; format: functional; outline: as §3
[15] = test system: MIA PaCa-2; assay: Cytotoxicity against human MIAPaCa2 cells assessed as cell viability at 2.5 uM incubated for 72 hrs in presence of 10 uM 6TP by alamar blue assay (reference value: 6.9 %); format: functional; outline: as §3
[16] = test system: MIA PaCa-2; assay: Cytotoxicity against human MIAPaCa2 cells assessed as cell viability at 2.5 uM incubated for 72 hrs in presence of 25 uM 6TP by alamar blue assay (reference value: 6.4 %); format: functional; outline: as §3
[17] = test system: MIA PaCa-2; assay: Cytotoxicity against human MIAPaCa2 cells assessed as cell viability at 5 uM incubated for 72 hrs by alamar blue assay (reference value: 0 %); format: functional; conditions: MIA PaCa-2, 72 h, read-out: Activity; outline: as §3
[18] = test system: MIA PaCa-2; assay: Cytotoxicity against human MIAPaCa2 cells assessed as cell viability at 5 uM incubated for 72 hrs in presence of 100 uM 6TP by alamar blue assay (reference value: 30.7 %); format: functional; outline: as §3
[19] = test system: MIA PaCa-2; assay: Cytotoxicity against human MIAPaCa2 cells assessed as combinational index at 5 uM incubated for 72 hrs in presence of 100 uM 6TP by alamar blue assay; format: functional; outline: as §3
[20] = test system: MIA PaCa-2; assay: Cytotoxicity against human MIAPaCa2 cells assessed as combinational index at 2.5 uM incubated for 72 hrs in presence of 100 uM 6TP by alamar blue assay; format: functional; outline: as §3
[21] = test system: MIA PaCa-2; assay: Cytotoxicity against human MIAPaCa2 cells assessed as combinational index at 5 uM incubated for 72 hrs in presence of 50 uM 6TP by alamar blue assay; format: functional; outline: as §3
[22] = test system: MIA PaCa-2; assay: Cytotoxicity against human MIAPaCa2 cells assessed as cell viability at 2.5 uM incubated for 72 hrs in presence of 100 uM 6TP by alamar blue assay (reference value: 30.7 %); format: functional; outline: as §3
[23] = test system: MIA PaCa-2; assay: Cytotoxicity against human MIAPaCa2 cells assessed as combinational index at 5 uM incubated for 72 hrs in presence of 25 uM 6TP by alamar blue assay; format: functional; outline: as §3
[24] = test system: MIA PaCa-2; assay: Cytotoxicity against human MIAPaCa2 cells assessed as cell viability at 5 uM incubated for 72 hrs in presence of 50 uM 6TP by alamar blue assay (reference value: 13.8 %); format: functional; outline: as §3
[25] = test system: U-937; assay: Cytotoxicity against human U937 cells assessed as reduction in cell viability incubated for 72 hrs in presence of 6TP by alamar blue assay; format: functional; outline: as §3
[26] = test system: HeLa; assay: Cytotoxicity against human HeLa cells assessed as reduction in cell viability incubated for 72 hrs in presence of doxorubicin by alamar blue assay; format: functional
Outline: (§4)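 Same combination format as the 6TP study, with the cytotoxic partner (doxorubicin, etoposide or paclitaxel) combined with test compound. Cells were at 4000/well (adherent) in 100 μL, 1% DMSO, for 72 h at 37 °C, 5% CO2, with Alamar Blue viability read-out. Combination index was derived by the Chou–Talalay protocol and reported as a median.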

[27] = test system: HCT-116; assay: Cytotoxicity against human HCT116 cells assessed as reduction in cell viability incubated for 72 hrs in presence of 6TP by alamar blue assay; format: functional, cell-based; outline: as §3
[28] = test system: HCT-116; assay: Cytotoxicity against human HCT116 cells assessed as reduction in cell viability incubated for 72 hrs in presence of etoposide by alamar blue assay; format: functional, cell-based; outline: as §4
[29] = test system: HCT-116; assay: Cytotoxicity against human HCT116 cells assessed as reduction in cell viability incubated for 72 hrs in presence of doxorubicin by alamar blue assay; format: functional, cell-based; outline: as §4
[30] = test system: HCT-116; assay: Cytotoxicity against human HCT116 cells assessed as reduction in cell viability incubated for 72 hrs in presence of paclitaxel by alamar blue assay; format: functional, cell-based; outline: as §4

SMILES	pIC50 [1]	pIC50 [2]	pIC50 [3]	pIC50 [4]	pIC50 [5]	pIC50 [6]	other results
COCOc1cc(OCOC)c(C(C)=O)c(OCOC)c1	< 4.70	< 4.70	5.21	< 4.70	< 4.70	4.93	–
CC(=O)c1c(O)cc(O)cc1O [2,4,6-TRIHYDROXYACETOPHENONE]	< 4.70	< 4.70	< 4.70	< 4.70	< 4.70	< 4.70	–
COCOc1cc(O)c(C(=O)/C=C/c2ccccc2)c(OCOC)c1	< 4.70	< 4.70	5.11	4.78	< 4.70	< 4.70	Activity [7]: 9.7%; Activity [8]: 8.1%; Activity [9]: 8.2%; viability at 2.5 µM [10]: 6.1%; CI [11]: 2.16; CI [12]: 1.21; CI [13]: 2.04; CI [14]: 1.43; Activity [15]: 7%; Activity [16]: 7.2%; viability at 5 µM [17]: 7.2%; Activity [18]: 19.9%; CI [19]: 1.42; CI [20]: 2.18; CI [21]: 1.87; Activity [22]: 15.2%; CI [23]: 1.13; Activity [24]: 13%
COc1cc(O)c(C(C)=O)c(OC)c1 [XANTHOXYLIN]	< 4.70	< 4.70	< 4.70	4.73	< 4.70	< 4.70	–
COCOc1cc(O)c(C(C)=O)c(OCOC)c1	< 4.70	< 4.70	< 4.70	4.91	< 4.70	5.13	–
C=CCOc1ccccc1Cc1c(OC)cc(OC)c(C(=O)/C=C/c2ccccc2)c1OC	< 4.70	5.07	5.03	5.24	4.90	5.12	–
COCOc1cc(OC)cc(OC)c1C(C)=O	< 4.70	4.77	< 4.70	4.85	< 4.70	4.88	–
COc1cc(OC)c(C(C)=O)c(OC)c1	< 4.70	5.01	4.84	5.42	< 4.70	5.14	–
COc1cc(OC)c(C(=O)CCc2ccccc2)c(OC)c1Cc1ccccc1O	< 4.70	< 4.70	< 4.70	< 4.70	< 4.70	< 4.70	CI [25]: 0.22; CI [26]: 0.11
COc1cc(OC)c(C(=O)/C=C/c2ccccc2)c(O)c1Cc1ccccc1O	< 4.70	5.24	< 4.70	5.51	5.01	5.17	–
COc1cc(O)c(Cc2ccccc2O)c(O)c1C(=O)CCc1ccccc1 [UVARETIN]	< 4.70	5.66	5.70	5.43	4.95	5.44	Activity [27]: inactive; Activity [28]: inactive; Activity [29]: inactive
COc1cc(OC)c(C(=O)/C=C/c2ccccc2)c(OC)c1Cc1ccccc1O	4.73	5.03	5.39	5.57	< 4.70	5.38	Activity [27]: inactive; Activity [28]: inactive; CI [26]: 0.12; Activity [30]: inactive
COc1cc(O)c(Cc2ccccc2O)c(O)c1C(=O)/C=C/c1ccccc1	4.71	5.37	5.29	5.34	< 4.70	5.64	Activity [27]: inactive; Activity [28]: inactive; Activity [29]: inactive
COCOc1cc(OC)cc(OC)c1C(=O)/C=C/c1ccccc1	< 4.70	5.46	5.25	5.32	4.71	5.60	–
COc1cc(O)c(C(=O)/C=C/c2ccccc2)c(OC)c1 [FLAVOKAWAIN B]	< 4.70	4.71	4.74	< 4.70	< 4.70	< 4.70	–
COc1cc(OC)c(C(=O)/C=C/c2ccccc2)c(OC)c1	< 4.70	5.37	< 4.70	5.28	< 4.70	5.17	–
COCOc1cc(OCOC)c(C(=O)/C=C/c2ccccc2)c(OCOC)c1	< 4.70	5.08	4.93	4.94	< 4.70	5.09	Activity [7]: 16.9%; Activity [8]: 18.4%; Activity [9]: 17.3%; viability at 2.5 µM [10]: 21.1%; CI [11]: 1.79; CI [12]: 0.24; CI [13]: 0.56; CI [14]: 2.09; Activity [15]: 14.2%; Activity [16]: 15%; viability at 5 µM [17]: 20%; Activity [18]: 19.3%; CI [19]: 1.01; CI [20]: 0.96; CI [21]: 0.57; Activity [22]: 17.6%; CI [23]: 0.47; Activity [24]: 17%
